Assay results taken from ChEMBL document CHEMBL1138778, “Effects of altering the electronics of 2-methoxyestradiol on cell proliferation, on cytotoxicity in human cancer cell cultures, and on tubulin polymerization” (J Med Chem, 2004).
One block for each compound: values may come before it.

Tests used:
[1] = Growth inhibitory concentration against human cancer cell line; type: functional; conditions: Cancer cell lines
Procedure, shortened: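 NCI human cancer cell line antiproliferative screen, tested over 10^-4 to 10^-8 M. GI50 is the concentration giving 50% growth inhibition of each cell line. The mean graph midpoint is the average GI50 across all lines tested, with values outside the range set to 10^-8 or 10^-4 M.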

HOP-62 = assay: Growth inhibitory concentration against human lung cancer HOP-62 cell line; type: functional
Procedure, shortened: (§1)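 Screen over 10^-4 to 10^-8 M in a human cancer cell line panel. GI50 is the concentration giving 50% growth inhibition of the individual cell line.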

SN12C = assay: Growth inhibitory concentration against human renal SN12C cancer cell line; type: functional
Procedure, shortened: (§2)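 Human cancer cell line antiproliferative screen, compounds tested over 10^-4 to 10^-8 M. GI50 is the concentration giving 50% growth inhibition of the individual cell line. GI50 values outside the tested range were set to the range limits (10^-8 or 10^-4 M) when averaging across all lines tested to give the mean graph midpoint.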

HCT-116 = assay: Growth inhibitory concentration against human colon cancer HCT116 cell line; type: functional; procedure, shortened: as §1
SF-539 = assay: Growth inhibitory concentration against human CNS SF-539 cancer cell line; type: functional; procedure, shortened: as §2
Tubulin beta chain = Tubulin beta chain (Bos taurus, UniProt Q6B856); assay: Inhibitory concentration against bovine brain tubulin polymerization; type: functional
Chain of Tubulin beta chain (Q6B856 whole entry): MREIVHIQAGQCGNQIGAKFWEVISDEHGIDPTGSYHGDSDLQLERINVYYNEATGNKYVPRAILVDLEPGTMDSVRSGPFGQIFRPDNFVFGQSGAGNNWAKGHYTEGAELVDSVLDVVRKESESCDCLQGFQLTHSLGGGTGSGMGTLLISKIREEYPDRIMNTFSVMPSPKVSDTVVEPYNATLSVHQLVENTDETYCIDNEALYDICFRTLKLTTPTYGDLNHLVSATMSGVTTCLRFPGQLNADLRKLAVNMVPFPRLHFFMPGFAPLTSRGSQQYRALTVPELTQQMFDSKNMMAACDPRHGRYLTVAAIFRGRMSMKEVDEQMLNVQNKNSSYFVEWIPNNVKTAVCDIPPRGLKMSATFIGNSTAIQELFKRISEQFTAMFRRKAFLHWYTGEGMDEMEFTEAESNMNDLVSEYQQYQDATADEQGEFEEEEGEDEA
Procedure, shortened: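 Bovine brain tubulin, 1.2 mg/mL (12 μM), was preincubated with a range of compound concentrations and then chilled on ice. GTP was added and assembly followed by turbidity at 350 nm for 20 min at 26 °C. IC50 is the concentration halving assembly at 20 min, from at least two independent assays.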

OVCAR-3 = assay: Growth inhibitory concentration against human ovarian OVCAR-3 cancer cell line; type: functional; procedure, shortened: as §2
DU-145 = assay: Growth inhibitory concentration against human prostate DU-145 cancer cell line; type: functional
Procedure, shortened: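 Human cancer cell line screen across 10^-4 to 10^-8 M compound. GI50 is the concentration giving 50% growth inhibition of the individual cell line. GI50 values below or above the tested range were taken as 10^-8 M or 10^-4 M.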

UACC-62 = assay: Growth inhibitory concentration against human melanoma UACC-62 cancer cell line; type: functional; procedure, shortened: as §2
MDA-MB-435 = assay: Growth inhibitory concentration against human breast MDA-MB-435 cancer cell line; type: functional; procedure, shortened: as §2
HUVEC = assay: Inhibitory concentration against growth of HUVEC […] cell line; type: functional, cell-based; conditions: Homo sapiens
Procedure, shortened: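 HUVEC, used up to five passages in EGM with bovine brain extract and antibiotic-antimycotic, seeded at 3000 cells/well and attached overnight. Cells were exposed to compound for 48 h. Proliferation was read by BrdU-incorporation colorimetric ELISA or by cell counting, in triplicate, with experiments repeated at least twice.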

MDA-MB-231 = assay: Inhibitory concentration against growth of MDA-MB-231 cancer cell line; type: functional, cell-based; conditions: Homo sapiens
Procedure, shortened: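 MDA-MB-231 cells in DMEM/F12 (1:1) with 10% FBS, seeded at 1000 cells/well and attached overnight. Cells were exposed to compound for 48 h. Proliferation was read by BrdU-incorporation colorimetric ELISA or by cell counting, in triplicate, with experiments repeated at least twice.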

SMILES: COc1cc2c(cc1O)CC[C@@H]1[C@@H]2CC[C@]2(C)[C@@H](O)CC[C@@H]12 [2-METHOXYESTRADIOL]
- GI50 [1]: 1300 nM
- GI50 (HOP-62): 700 nM
- GI50 (SN12C): 950 nM
- GI50 (HCT-116): 470 nM
- GI50 (SF-539): 320 nM
- IC50 (Tubulin beta chain): 5300 nM
- GI50 (OVCAR-3): 210 nM
- GI50 (DU-145): 1800 nM
- GI50 (UACC-62): 360 nM
- GI50 (MDA-MB-435): 80 nM

- IC50 (MDA-MB-231): 650 nM
SMILES: C/C=C/c1cc2c(cc1O)CC[C@@H]1[C@@H]2CC[C@]2(C)[C@@H](O)CC[C@@H]12
- IC50 (HUVEC): 590 nM
